# ChEMBL document CHEMBL2311295 (J Med Chem, 2013)
# What was measured:
# [1] = system: HCT-116; experiment: Cytotoxicity against human HCT116 cells after 72 hrs by phosphatase assay; assay type: functional, cell-based; conditions: HCT-116, 72 h
# Procedure, shortened: (§1)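 Cells diluted to 30,000 cells/mL in DMEM with 10% FBS and seeded into 96-well plates (100 μL per well), then grown 24 h at 37 °C under 5% CO2. Test agents were made as 1 mM DMSO stocks with 10-fold serial dilutions and tested at six concentrations over 0–1,000 nM or 0–10,000 nM, in duplicate, for 72 h. Acid phosphatase read-out: substrate in 0.1 M NaOAc pH 5.5 with 0.1% Triton X-100, 15 min at 37 °C, stopped with NaOH, A405.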
# [2] = system: HCT-116/VM46; experiment: Cytotoxicity against vinblastine-resistant human HCT116/VM46 cells after 72 hrs by phosphatase assay; assay type: functional, cell-based; conditions: HCT-116/VM46, 72 h
# Procedure, shortened: as §1, with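 “A405. IC50 is the mean of 4–16 determinations.” for “A405.”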
# [3] = system: HCT-116; experiment: Ratio of vinblastine IC50 to compound IC50 for human HCT116 cells; assay type: functional
# Procedure, shortened: (§2)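 Both IC50 values come from the 72 h acid phosphatase (A405) proliferation assay: six concentrations over 0–1,000 or 0–10,000 nM, with each value the mean of 4–16 determinations.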
# [4] = system: HCT-116; experiment: Ratio of IC50 for vinblastine-resistant human HCT116/VM46 cells to IC50 for human HCT116 cells; assay type: functional
# Procedure, shortened: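 Ratio of IC50 in HCT116/VM46 to IC50 in HCT116. Both IC50 values come from the 72 h phosphatase (A405) growth inhibition assay: six concentrations up to 1,000 or 10,000 nM, run in duplicate, averaging 4–16 determinations each.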
# [5] = molecular target: Tubulin (Sus scrofa) (UniProt P02554+P02550); experiment: Displacement of [3H]-vinblastine from pig tubulin at 7.2 x 10^-5 M after 60 mins; assay type: protein assay
# Procedure, shortened: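 Purified porcine tubulin (100 µL tubulin solution diluted with 850 µL general tubulin buffer) preincubated with 25 µL of 7.2 × 10⁻⁵ M ³H-vinblastine, 15 min at 37 °C. Then 25 µL of 7.2 × 10⁻⁵ M unlabeled test alkaloid added, incubation continued 60 min. Displacement of bound ³H-vinblastine measured by a previously described procedure.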
# [6] = system: HCT-116/VM46; experiment: Ratio of vinblastine IC50 to compound IC50 for vinblastine-resistant human HCT116/VM46 cells; assay type: functional; procedure, shortened: as §2
# Sequence of Tubulin (Sus scrofa) (P02550 whole entry, looked up): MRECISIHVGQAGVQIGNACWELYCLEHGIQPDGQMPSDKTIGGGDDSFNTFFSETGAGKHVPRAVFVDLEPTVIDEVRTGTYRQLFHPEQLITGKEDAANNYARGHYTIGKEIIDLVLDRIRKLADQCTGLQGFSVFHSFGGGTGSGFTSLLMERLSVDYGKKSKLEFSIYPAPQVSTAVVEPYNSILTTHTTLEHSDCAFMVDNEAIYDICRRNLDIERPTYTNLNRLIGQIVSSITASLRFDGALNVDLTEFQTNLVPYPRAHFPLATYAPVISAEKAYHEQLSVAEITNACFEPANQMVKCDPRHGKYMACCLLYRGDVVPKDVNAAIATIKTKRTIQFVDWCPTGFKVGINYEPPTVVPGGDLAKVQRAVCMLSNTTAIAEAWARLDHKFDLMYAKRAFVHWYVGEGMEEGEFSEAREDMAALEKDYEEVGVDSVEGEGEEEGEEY
# Sequence of Tubulin (Sus scrofa) (P02554 whole entry, looked up): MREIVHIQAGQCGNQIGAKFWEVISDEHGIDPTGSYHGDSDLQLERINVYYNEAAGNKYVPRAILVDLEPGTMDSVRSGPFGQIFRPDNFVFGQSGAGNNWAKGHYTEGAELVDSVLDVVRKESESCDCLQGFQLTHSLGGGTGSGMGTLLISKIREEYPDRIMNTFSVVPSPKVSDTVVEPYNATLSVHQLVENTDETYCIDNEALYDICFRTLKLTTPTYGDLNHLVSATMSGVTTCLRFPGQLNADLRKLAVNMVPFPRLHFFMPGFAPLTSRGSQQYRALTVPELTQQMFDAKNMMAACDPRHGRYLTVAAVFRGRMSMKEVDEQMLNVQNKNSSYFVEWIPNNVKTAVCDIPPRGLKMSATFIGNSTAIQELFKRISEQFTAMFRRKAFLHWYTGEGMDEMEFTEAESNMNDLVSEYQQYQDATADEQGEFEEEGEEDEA
Compound,IC50 [1],IC50 [2],Ratio IC50 [3],Ratio IC50 [4],inhibition [5],Ratio IC50 [6]
CC[C@]1(NC(=O)NC2CC2)C[C@H]2CN(CCc3c([nH]c4ccccc34)[C@@](C(=O)OC)(c3cc4c(cc3OC)N(C)[C@H]3[C@@](O)(C(=O)OC)[C@H](OC(C)=O)[C@]5(CC)C=CCN6CC[C@]43[C@@H]65)C2)C1,0.00073 µM,0.085 µM,10,–,–,–
CC[C@]1(NC(=O)Nc2cccc(OC)c2)C[C@H]2CN(CCc3c([nH]c4ccccc34)[C@@](C(=O)OC)(c3cc4c(cc3OC)N(C)[C@H]3[C@@](O)(C(=O)OC)[C@H](OC(C)=O)[C@]5(CC)C=CCN6CC[C@]43[C@@H]65)C2)C1,0.00077 µM,0.08 µM,10,–,–,–
CC[C@]1(NC(=O)Nc2ccccc2OC)C[C@H]2CN(CCc3c([nH]c4ccccc34)[C@@](C(=O)OC)(c3cc4c(cc3OC)N(C)[C@H]3[C@@](O)(C(=O)OC)[C@H](OC(C)=O)[C@]5(CC)C=CCN6CC[C@]43[C@@H]65)C2)C1,0.00077 µM,0.065 µM,10,–,–,–
CCNC(=O)N[C@@]1(CC)C[C@H]2CN(CCc3c([nH]c4ccccc34)[C@@](C(=O)OC)(c3cc4c(cc3OC)N(C)[C@H]3[C@@](O)(C(=O)OC)[C@H](OC(C)=O)[C@]5(CC)C=CCN6CC[C@]43[C@@H]65)C2)C1,0.00073 µM,0.09 µM,10,–,–,–
CC[C@]1(NC(=O)N(C)C)C[C@H]2CN(CCc3c([nH]c4ccccc34)[C@@](C(=O)OC)(c3cc4c(cc3OC)N(C)[C@H]3[C@@](O)(C(=O)OC)[C@H](OC(C)=O)[C@]5(CC)C=CCN6CC[C@]43[C@@H]65)C2)C1,0.0028 µM,0.08 µM,–,10,45.1%,–
CC[C@]1(O)C[C@H]2CN(CCc3c([nH]c4ccc(F)cc34)[C@@](C(=O)OC)(c3cc4c(cc3OC)N(C)[C@H]3[C@@](O)(C(=O)OC)[C@H](OC(C)=O)[C@]5(CC)C=CCN6CC[C@]43[C@@H]65)C2)C1,–,–,8,–,–,–
CC[C@]1(NC(=O)NC(C)C)C[C@H]2CN(CCc3c([nH]c4ccccc34)[C@@](C(=O)OC)(c3cc4c(cc3OC)N(C)[C@H]3[C@@](O)(C(=O)OC)[C@H](OC(C)=O)[C@]5(CC)C=CCN6CC[C@]43[C@@H]65)C2)C1,0.0057 µM,0.53 µM,10,–,–,–
CC[C@]1(NC(=O)NC)C[C@H]2CN(CCc3c([nH]c4ccccc34)[C@@](C(=O)OC)(c3cc4c(cc3OC)N(C)[C@H]3[C@@](O)(C(=O)OC)[C@H](OC(C)=O)[C@]5(CC)C=CCN6CC[C@]43[C@@H]65)C2)C1,0.00082 µM,0.53 µM,10,–,–,–
CC[C@]1(NC(=S)NC2CCCCC2)C[C@H]2CN(CCc3c([nH]c4ccccc34)[C@@](C(=O)OC)(c3cc4c(cc3OC)N(C)[C@H]3[C@@](O)(C(=O)OC)[C@H](OC(C)=O)[C@]5(CC)C=CCN6CC[C@]43[C@@H]65)C2)C1,0.02 µM,0.52 µM,–,26,–,–
CC[C@]1(NC(=O)Nc2ccc(-c3ccccc3)cc2)C[C@H]2CN(CCc3c([nH]c4ccccc34)[C@@](C(=O)OC)(c3cc4c(cc3OC)N(C)[C@H]3[C@@](O)(C(=O)OC)[C@H](OC(C)=O)[C@]5(CC)C=CCN6CC[C@]43[C@@H]65)C2)C1,0.0069 µM,0.47 µM,–,–,48.5%,–
CC[C@]1(NC(=O)N2CCCCC2)C[C@H]2CN(CCc3c([nH]c4ccccc34)[C@@](C(=O)OC)(c3cc4c(cc3OC)N(C)[C@H]3[C@@](O)(C(=O)OC)[C@H](OC(C)=O)[C@]5(CC)C=CCN6CC[C@]43[C@@H]65)C2)C1,0.0039 µM,0.05 µM,–,10,–,–
CCCNC(=O)N[C@@]1(CC)C[C@H]2CN(CCc3c([nH]c4ccccc34)[C@@](C(=O)OC)(c3cc4c(cc3OC)N(C)[C@H]3[C@@](O)(C(=O)OC)[C@H](OC(C)=O)[C@]5(CC)C=CCN6CC[C@]43[C@@H]65)C2)C1,0.0027 µM,0.22 µM,10,–,–,–
CC[C@]1(NC(=O)NC(C)(C)C)C[C@H]2CN(CCc3c([nH]c4ccccc34)[C@@](C(=O)OC)(c3cc4c(cc3OC)N(C)[C@H]3[C@@](O)(C(=O)OC)[C@H](OC(C)=O)[C@]5(CC)C=CCN6CC[C@]43[C@@H]65)C2)C1,0.02 µM,0.67 µM,–,–,–,–
CCNC(=O)N[C@@]1(CC)C[C@H]2CN(CCc3c([nH]c4ccc(F)cc34)[C@@](C(=O)OC)(c3cc4c(cc3OC)N(C)[C@H]3[C@@](O)(C(=O)OC)[C@H](OC(C)=O)[C@]5(CC)C=CCN6CC[C@]43[C@@H]65)C2)C1,0.00062 µM,0.07 µM,10,–,–,10
CC[C@]1(NC(=O)Nc2ccccc2)C[C@H]2CN(CCc3c([nH]c4ccccc34)[C@@](C(=O)OC)(c3cc4c(cc3OC)N(C)[C@H]3[C@@](O)(C(=O)OC)[C@H](OC(C)=O)[C@]5(CC)C=CCN6CC[C@]43[C@@H]65)C2)C1,0.0051 µM,0.39 µM,–,–,–,–
CC[C@]1(NC(=O)Nc2ccc(C(F)(F)F)cc2)C[C@H]2CN(CCc3c([nH]c4ccccc34)[C@@](C(=O)OC)(c3cc4c(cc3OC)N(C)[C@H]3[C@@](O)(C(=O)OC)[C@H](OC(C)=O)[C@]5(CC)C=CCN6CC[C@]43[C@@H]65)C2)C1,0.0071 µM,0.61 µM,–,–,–,–
